Test results from PMC8968902 (Haematologica, 2021).

Columns and labels:
TNFa [1] = details: BTKi-naïve patients; cited from earlier work
CCL3 [2] = details: BTKi-naïve patients; cited from earlier work
CCL4 [3] = details: BTKi-naïve patients; cited from earlier work
[4] = reported half-lives; cited from earlier work
CCL3 [5] = experiment: Serum cytokine levels by ELISA in CLL patients; format: in vivo, human; details: after one cycle, 246, 328 and 410 mg dose levels
TNFa [6] = experiment: Serum cytokine levels by ELISA in CLL patients; format: in vivo, human; details: after one cycle, 246, 328 and 410 mg dose levels
[7] = system: relapsed/refractory CLL or other B-cell malignancies; experiment: Phase Ib dose-escalation study: clinical activity; format: in vivo, human
[8] = Pharmacokinetics in patients; format: in vivo, human; details: 38 patients, 20.5-410 mg BID
Summary of the method: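 Phase Ib, patients with relapsed/refractory CLL or other B-cell malignancies; test compound given orally as capsules twice daily at seven escalating dose levels, 20.5 mg/dose up to 410 mg BID. Pharmacokinetic data from 38 patients across the ~12 hour dosing interval; trough concentrations taken on cycle 1 day 8.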

BTK WT = BTK WT (Homo sapiens, UniProt Q06187); experiment: In vitro cellular assay, BTK residence time, BTK WT; format: cell-based; details: read-out: BTK residence time
BTK WT, sequence (Q06187 whole entry): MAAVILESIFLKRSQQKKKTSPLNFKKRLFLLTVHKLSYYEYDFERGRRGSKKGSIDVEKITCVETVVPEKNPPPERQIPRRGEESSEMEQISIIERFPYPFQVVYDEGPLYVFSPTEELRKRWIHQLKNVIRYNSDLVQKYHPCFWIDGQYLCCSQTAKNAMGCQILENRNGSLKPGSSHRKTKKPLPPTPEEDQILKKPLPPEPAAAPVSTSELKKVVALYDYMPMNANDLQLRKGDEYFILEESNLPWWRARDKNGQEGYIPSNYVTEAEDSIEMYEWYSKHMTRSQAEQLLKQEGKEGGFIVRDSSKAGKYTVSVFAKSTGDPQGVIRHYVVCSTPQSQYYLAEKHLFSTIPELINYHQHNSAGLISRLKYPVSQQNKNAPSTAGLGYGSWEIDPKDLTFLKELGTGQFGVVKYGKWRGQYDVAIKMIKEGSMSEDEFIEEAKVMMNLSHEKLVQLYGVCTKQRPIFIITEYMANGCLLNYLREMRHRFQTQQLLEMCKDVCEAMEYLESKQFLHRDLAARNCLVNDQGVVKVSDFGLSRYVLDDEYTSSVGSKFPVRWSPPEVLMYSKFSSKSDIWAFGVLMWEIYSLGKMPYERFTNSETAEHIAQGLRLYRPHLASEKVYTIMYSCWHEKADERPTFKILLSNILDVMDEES

Protein binding = format: in vitro ADME
CCL4 [9] = experiment: Serum cytokine levels by ELISA in CLL patients; format: in vivo, human; details: after one cycle, 246, 328 and 410 mg dose levels
[10] = Phase Ib dose-escalation study: safety and tolerability in patients; format: in vivo, human

C=CC(=O)N1CCC[C@@H](n2nc(-c3ccc(Oc4ccccc4)cc3)c3c(N)ncnc32)C1 [Ibrutinib, ibrutinib]
Median decrease in TNFa (TNFa [1]): ≥ 80%
Median decrease in CCL3 (CCL3 [2]): ≥ 80%
Median decrease in CCL4 (CCL4 [3]): ≥ 80%

COc1ccc(F)cc1C(=O)NCc1ccc(-c2nn([C@@H](C)C(F)(F)F)c(N)c2C(N)=O)cc1 [Pirtobrutinib, pirtobrutinib]
Half-life [4]: approximately 20 hours

O=C(c1ccc(Oc2ccccc2)cc1Cl)c1c[nH]c2ncnc(N[C@@H]3CC[C@@H](CO)OC3)c12 [ARQ 531]
Half-life [4]: ~55 h

NC(=O)[C@H]1CCN(c2ncnc(N)c2F)C[C@@H]1N1CCC[C@@H](Nc2cc(Cl)cc(C(F)(F)F)c2)C1=O [Vecabrutinib, vecabrutinib]
Mean reduction in serum CCL3 (CCL3 [5]): 34-62%
Mean reduction in serum TNFa (TNFa [6]): 24-57%
Best response of stable disease (SD), patients ([7]; 11 CLL, 1 MCL, 1 marginal zone lymphoma): 13 patients
Patients with PR or SD who received vecabrutinib for ≥6 months ([7]; of 14 patients with PR or SD): Eight
Median time on study treatment ([7]; patients with PR or SD): 28.5 weeks
Dose proportionality of exposure and median steady-state Ctrough [8]: approximately dose-proportional
residence time (BTK WT): 15 min
Protein bound (Protein binding): 98.7%
Mean reduction in serum CCL4 (CCL4 [9]): 33-59%
Grade ≥3 AE at the two highest dose levels ([10]; 328 and 410 mg BID): no grade ≥3 AE observed
AE considered treatment-related by the investigator: anemia ([10]; all patients): 10%
AE considered treatment-related by the investigator: fatigue ([10]; all patients): 10%
Grade ≥3 AE: anemia ([10]; all patients): 23%
Grade ≥3 AE: thrombocytopenia ([10]; all patients): 10%
Patients with one or more serious AE (SAE) ([10]; all patients): seven
Treatment-emergent AE: anemia ([10]; all patients): 31%
Treatment-emergent AE: dyspnea ([10]; all patients): 21%
Treatment-emergent AE: fatigue ([10]; all patients): 21%
Treatment-emergent AE: headache ([10]; all patients): 21%
Treatment-emergent AE: nausea ([10]; all patients): 21%
Maximum-tolerated dose ([10]; doses 20.5-410 mg BID): not reached
Cardiac events or clinically significant electrocardiogram findings ([10]; human, in vivo): no cardiac events or clinically significant electrocardiogram findings
Dose-dependent toxicity ([10]; human, in vivo): No obvious pattern of dose-dependent toxicity
SAE related to study treatment per the investigator ([10]; human, in vivo): No SAE were considered related to study treatment
SAE: hematuria ([10]; human, in vivo): 1 patient
SAE: intestinal perforation ([10]; human, in vivo): 1 patient
SAE: lymphocytosis ([10]; human, in vivo): 1 patient
Dose up to which well-tolerated ([10]; oral capsules, highest dose studied): 410 mg BID
